Key:
[1] = tested on: Rattus norvegicus; test: Antiinflammatory activity in po dosed rat assessed as inhibition of carrageenan-induced paw edema; format: functional; settings: for ED50: Rattus norvegicus, po, read-out: ID50 (the source's name)
Method in brief: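 Carrageenan paw edema (Winter method) in male rats, seven animals per dose. Drug given orally as a suspension in 0.5% CMC at three or more dose levels within 0.1–18 mg/kg.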

[2] = tested on: Mus musculus; test: Analgesic activity in po dosed mouse assessed as inhibition of acetic acid-induced writhing; format: functional
Method in brief: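 Acetic acid writhing test (Koster method) in male mice, ten animals per dose level.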

[3] = tested on: Rattus norvegicus; test: Antiinflammatory activity in Wistar albino rat assessed as inhibition of adjuvant-induced arthritis at 0.25 mg/kg, po administered for 14 days prior to adjuvant challenge relative to control; format: functional
Method in brief: (§1)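 Adjuvant arthritis in female rats, ten animals per dose. Oral treatment given either prophylactically or therapeutically at the stated doses. Percent inhibition reported as mean ± SE.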

[4] = tested on: Rattus norvegicus; test: Antiinflammatory activity in Wistar albino rat assessed as inhibition of adjuvant-induced arthritis at 0.25 mg/kg, po administered for 14 days followed by adjuvant challenge relative to control; format: functional; settings: 336 h; method in brief: as §1
[5] = Acute toxicity in po dosed rat after 7 days; settings: in vivo
[6] = tested on: Rattus norvegicus; test: Analgesic activity in carrageenan-treated po dosed rat assessed as concentration required to double pain index of control; format: functional
Method in brief: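 Randall–Selitto paw-pressure test in male rats after carrageenan injection, seven animals per dose level. Pain index = pain threshold after carrageenan / threshold before carrageenan. AID2.0 is the dose doubling the control group's pain index. It and its 95% fiducial limits come from a least-squares regression line, with limits by Fieller's equation.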

[7] = Toxicity in po dosed rat assessed as induction of gastric lesion; format: organism-based, Stomach; settings: in vivo, read-out: UD50 (the source's name)
Method in brief: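 Gastric lesions scored by the Jahn and Adrian method in male rats, ten animals per dose level, after oral dosing. UD50 and 95% fiducial limits by the Litchfield–Wilcoxon method.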

[8] = tested on: Rattus norvegicus; test: Antiinflammatory activity in rat with prolonged phase of inflammation assessed as inhibition of adjuvant-carrageenan-induced paw edema at 2 mg/kg, po relative to control; format: functional
Method in brief: (§2)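 Adjuvant-carrageenan-induced inflammation in female rats, ten animals per dose. Oral dosing at 1 or 2 mg/kg. Edema inhibition scored separately for the acute and prolonged phases, given as % inhibition (mean ± SE).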

[9] = tested on: Rattus norvegicus; test: Antiinflammatory activity in rat with acute phase of inflammation assessed as inhibition of adjuvant-carrageenan-induced paw edema at 2 mg/kg, po relative to control; format: functional; method in brief: as §2
[10] = tested on: Rattus norvegicus; test: Antiinflammatory activity in rat with acute phase of inflammation assessed as inhibition of adjuvant-carrageenan-induced paw edema at 1 mg/kg, po relative to control; format: functional; method in brief: as §2
[11] = tested on: Rattus norvegicus; test: Antiinflammatory activity in rat with prolonged phase of inflammation assessed as inhibition of adjuvant-carrageenan-induced paw edema at 1 mg/kg, po relative to control; format: functional; method in brief: as §2
[12] = tested on: Rattus norvegicus; test: Potency index, ratio of phenylbutazone ID50 to compound ID50 for antiinflammatory activity in po dosed rat assessed as inhibition of carrageenan-induced paw edema; format: functional
Method in brief: (§3)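 The ratio uses oral carrageenan paw-edema ID50 values from male rats, seven animals per dose, with drugs suspended in 0.5% CMC. Each ID50 comes from a least-squares dose–response regression. The index is reference ID50 divided by test ID50 on a weight basis.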

[13] = tested on: Rattus norvegicus; test: Potency index, ratio of ketoprofen ID50 to compound ID50 for antiinflammatory activity in po dosed rat assessed as inhibition of carrageenan-induced paw edema; format: functional; method in brief: as §3
[14] = tested on: Rattus norvegicus; test: Potency index, ratio of indomethacin ID50 to compound ID50 for antiinflammatory activity in po dosed rat assessed as inhibition of carrageenan-induced paw edema; format: functional; method in brief: as §3
[15] = tested on: Rattus norvegicus; test: Antiinflammatory activity in Wistar albino rat assessed as inhibition of adjuvant-induced arthritis at 0.5 mg/kg, po administered for 14 days followed by adjuvant challenge relative to control; format: functional; settings: 336 h; method in brief: as §1
[16] = tested on: Rattus norvegicus; test: Antiinflammatory activity in Wistar albino rat assessed as inhibition of adjuvant-induced arthritis at 0.5 mg/kg, po administered for 14 days prior to adjuvant challenge relative to control; format: functional; method in brief: as §1
[17] = tested on: Rattus norvegicus; test: Antiinflammatory activity in Wistar albino rat assessed as inhibition of adjuvant-induced arthritis at 10 mg/kg, po administered for 14 days prior to adjuvant challenge relative to control; format: functional; method in brief: as §1
[18] = tested on: Rattus norvegicus; test: Antiinflammatory activity in Wistar albino rat assessed as inhibition of adjuvant-induced arthritis at 10 mg/kg, po administered for 14 days followed by adjuvant challenge relative to control; format: functional; settings: 336 h; method in brief: as §1
[19] = tested on: Rattus norvegicus; test: Antiinflammatory activity in Wistar albino rat assessed as inhibition of adjuvant-induced arthritis at 2 mg/kg, po administered for 14 days prior to adjuvant challenge relative to control; format: functional; method in brief: as §1
[20] = tested on: Rattus norvegicus; test: Antiinflammatory activity in Wistar albino rat assessed as inhibition of adjuvant-induced arthritis at 1 mg/kg, po administered for 14 days followed by adjuvant challenge relative to control; format: functional; settings: 336 h; method in brief: as §1
[21] = tested on: Rattus norvegicus; test: Antiinflammatory activity in Wistar albino rat assessed as inhibition of adjuvant-induced arthritis at 30 mg/kg, po administered for 14 days prior to adjuvant challenge relative to control; format: functional; method in brief: as §1
[22] = tested on: Rattus norvegicus; test: Antiinflammatory activity in Wistar albino rat assessed as inhibition of adjuvant-induced arthritis at 30 mg/kg, po administered for 14 days followed by adjuvant challenge relative to control; format: functional; settings: 336 h; method in brief: as §1

SMILES: O=C(O)Cc1cccc2c1C(=O)c1ccccc1CO2
- ED50 [1]: > 18 mg/kg

SMILES: COC(=O)Cc1ccc2c(c1)C(=O)c1ccccc1CO2
- ED50 [1]: 15.2 mg/kg

SMILES: CCOC(=O)Cc1ccc2c(c1)C(=O)c1ccccc1CO2
- ED50 [1]: 17.8 mg/kg

SMILES: O=C(O)Cc1cc2c(c([N+](=O)[O-])c1)OCc1ccccc1C2=O
- ED50 [1]: > 18 mg/kg

SMILES: O=C(O)Cc1ccc2c(c1)C(=O)c1ccc(Cl)cc1CO2
- ID30 [1]: 3 mg/kg
- ED50 [1]: 41.6 mg/kg

SMILES: COc1ccc2c(c1)COc1ccc(CC(=O)O)cc1C2=O
- ED50 [1]: > 18 mg/kg

SMILES: O=C(O)Cc1ccc2c(c1)C(=O)c1cc(Cl)ccc1CO2
- ID30 [1]: > 18 mg/kg
- ED50 [1]: > 18 mg/kg

SMILES: CC(C(=O)[O-])c1ccc2c(c1)C(=O)c1ccccc1CO2.CC(C(=O)[O-])c1ccc2c(c1)C(=O)c1ccccc1CO2.[Ca+2] (configuration not stated)
- ED50 [1]: 3.5 mg/kg

SMILES: CC(C(=O)O)c1ccc2c(c1)C(=O)c1ccc(Cl)cc1CO2 (configuration not stated)
- ED50 [1]: 7.6 mg/kg

SMILES: CCOC(=O)Cc1ccc2c(c1)OCc1ccccc1C2=O
- ED50 [1]: 8.6 mg/kg

SMILES: O=C(O)Cc1ccc2c(c1)OCc1cc(Cl)ccc1C2=O
- ED50 [1]: 7.6 mg/kg

SMILES: O=C(O)Cc1ccc2c(c1)OCc1cc(F)ccc1C2=O
- ED50 [1]: > 9 mg/kg

SMILES: O=C(O)Cc1ccc2c(c1)OCc1cc(I)ccc1C2=O
- ED50 [1]: 6.7 mg/kg

SMILES: COc1ccc2c(c1)COc1cc(CC(=O)O)ccc1C2=O
- ED50 [1]: > 9 mg/kg

SMILES: Cc1ccc2c(c1)COc1cc(CC(=O)O)ccc1C2=O
- ED50 [1]: 6.6 mg/kg

SMILES: O=C(O)Cc1ccc2c(c1)OCc1cc(C(F)(F)F)ccc1C2=O
- ED50 [1]: > 9 mg/kg

SMILES: CC(C(=O)O)c1ccc2c(c1)OCc1cc(Cl)ccc1C2=O (configuration not stated)
- ED50 [2]: 36 mg/kg
- inhibition in vivo at 0.25 mg/kg [3]: 50%
- inhibition in vivo at 0.25 mg/kg [4]: 26%
- LD50 at 168 h [5]: 12.1 mg/kg
- AID2.0 (dose doubling pain index) [6]: 0.28 mg/kg
- TD50 [7]: 32.3 mg/kg
- ED50 [1]: 1.4 mg/kg

SMILES: CC(C(=O)O)c1ccc2c(c1)OCc1cc(F)ccc1C2=O (configuration not stated)
- ED50 [1]: 4 mg/kg

SMILES: CC(C(=O)O)c1ccc2c(c1)OCc1cc(I)ccc1C2=O (configuration not stated)
- ED50 [1]: 4.8 mg/kg

SMILES: CC(C(=O)O)c1ccc2c(c1)OCc1cc(C(F)(F)F)ccc1C2=O (configuration not stated)
- ED50 [1]: > 9 mg/kg

SMILES: CC(C(=O)O)c1ccc2c(c1)OCc1ccc(Cl)cc1C2=O (configuration not stated)
- ED50 [1]: 11.9 mg/kg

SMILES: CC(C(=O)O)c1ccc2c(c1)C(=O)c1ccccc1CO2 (racemic)
- inhibition in vivo at 2 mg/kg [8]: 82%
- ED50 [2]: 14 mg/kg
- inhibition in vivo at 0.25 mg/kg [3]: 36%
- inhibition in vivo at 0.25 mg/kg [4]: 12%
- AID2.0 (dose doubling pain index) [6]: 0.4 mg/kg
- TD50 [7]: 14.1 mg/kg
- inhibition in vivo at 2 mg/kg [9]: 57%
- ID50 [1]: 2.6 mg/kg

SMILES: CC(C(=O)O)c1ccc2c(c1)OCc1ccccc1C2=O (racemic)
- inhibition in vivo at 1 mg/kg [10]: 59%
- ED50 [2]: 11 mg/kg
- inhibition in vivo at 0.25 mg/kg [3]: 55%
- inhibition in vivo at 0.25 mg/kg [4]: 30%
- LD50 at 168 h [5]: 34.2 mg/kg
- inhibition in vivo at 1 mg/kg [11]: 110%
- AID2.0 (dose doubling pain index) [6]: 0.18 mg/kg
- TD50 [7]: 11.4 mg/kg
- ID50 [1]: 0.76 mg/kg

SMILES: CC(C(=O)O)c1ccc2c(c1)C(=O)c1ccccc1CO2 (stereo in doubt; 10)
- ID50 [1]: 1.3 mg/kg

SMILES: CC(C(=O)O)c1ccc2c(c1)C(=O)c1ccccc1CO2 (stereo in doubt; 11)
- ID50 [1]: 7.5 mg/kg

SMILES: CC(C(=O)O)c1ccc2c(c1)OCc1ccccc1C2=O (stereo in doubt; 23)
- Ratio [12]: 165.4
- Ratio [13]: 32.3
- Ratio [14]: 15.4
- ED50 [1]: 0.43 mg/kg

SMILES: CC(C(=O)O)c1ccc2c(c1)OCc1ccccc1C2=O (stereo in doubt; 24)
- ID50 [1]: 0.67 mg/kg

SMILES: COc1ccc2c(c1)c(CC(=O)O)c(C)n2C(=O)c1ccc(Cl)cc1 [INDOMETHACIN]
- inhibition in vivo at 2 mg/kg [8]: 85%
- ED50 [2]: 10 mg/kg
- LD50 at 168 h [5]: 18.9 mg/kg
- inhibition in vivo at 0.5 mg/kg [15]: 26%
- inhibition in vivo at 0.5 mg/kg [16]: 48%
- AID2.0 (dose doubling pain index) [6]: 1.53 mg/kg
- TD50 [7]: 6.6 mg/kg
- inhibition in vivo at 2 mg/kg [9]: 48%
- ED50 [1]: 8.4 mg/kg

SMILES: O=C(O)Cc1ccc2c(c1)C(=O)c1ccccc1CO2 [ISOXEPAC]
- inhibition in vivo at 2 mg/kg [8]: 55%
- inhibition in vivo at 10 mg/kg [17]: 77%
- ED50 [2]: 95 mg/kg
- LD50 at 168 h [5]: 199 mg/kg
- AID2.0 (dose doubling pain index) [6]: 3.18 mg/kg
- TD50 [7]: 63 mg/kg
- inhibition in vivo at 2 mg/kg [9]: 28%
- inhibition in vivo at 10 mg/kg [18]: 56%
- ED50 [1]: 14.3 mg/kg

SMILES: CC(C(=O)O)c1cccc(C(=O)c2ccccc2)c1 (configuration not stated) [KETOPROFEN]
- inhibition in vivo at 2 mg/kg [19]: 84%
- ED50 [2]: 71 mg/kg
- AID2.0 (dose doubling pain index) [6]: 1.61 mg/kg
- TD50 [7]: 6.8 mg/kg
- inhibition in vivo at 1 mg/kg [20]: 42%
- ED50 [1]: 12.5 mg/kg

SMILES: O=C(O)Cc1ccc2c(c1)OCc1ccccc1C2=O [OXEPINAC]
- inhibition in vivo at 2 mg/kg [8]: 89%
- ED50 [2]: 58 mg/kg
- LD50 at 168 h [5]: 110 mg/kg
- inhibition in vivo at 0.5 mg/kg [15]: 31%
- inhibition in vivo at 0.5 mg/kg [16]: 55%
- AID2.0 (dose doubling pain index) [6]: 0.44 mg/kg
- TD50 [7]: 79.9 mg/kg
- inhibition in vivo at 2 mg/kg [9]: 45%
- ED50 [1]: 3.7 mg/kg

SMILES: CCCCC1C(=O)N(c2ccccc2)N(c2ccccc2)C1=O [PHENYLBUTAZONE]
- inhibition in vivo at 30 mg/kg [21]: 71%
- ED50 [2]: > 400 mg/kg
- inhibition in vivo at 30 mg/kg [22]: 58%
- AID2.0 (dose doubling pain index) [6]: 17.22 mg/kg
- TD50 [7]: 96 mg/kg
- ED50 [1]: 77.7 mg/kg

— ChEMBL document CHEMBL3272217, “6,11-Dihydro-11-oxodibenz [b,e] oxepinacetic acids with potent antiinflammatory activity” (J Med Chem, 1976)
